The results in this text go back to ChEMBL document CHEMBL3244185, “Synthesis and antiprotozoal activity of 2,5-bis(4-guanylphenyl)furans” (J Med Chem, 1977).

Active and inactive are the calls of the source. The calls are words filed in the database; no cut-off is given here.

Data set [1] concerns Mus musculus. As to the kind of experiment: Toxicity in ICR/HA Swiss mouse infected with Trypanosoma rhodesiense CT assessed as mortality at 640 mg/kg. It is filed as organism-based. The following applies: in vivo. On the set-up: dose 640 mg/kg. The essentials: (§1)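 Mice, five per dosage level, each dosed in mg of compound per kg body weight. ΔMST is the increase in mean survival time of treated over untreated infected controls, in days. A cure is a 30-day survival increase over controls, with at most five cures per dose. Deaths attributed to compound toxicity were scored as toxic deaths.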

In data set [2] the test system is Trypanosoma brucei rhodesiense. Kind of data set: Antitrypanosomal activity against Trypanosoma rhodesiense CT infected in ICR/HA Swiss mouse assessed as increase in mean survival time at 2.5 mg/kg. It is filed as functional. The essentials: as §1
The test system of data set [3] is Mus musculus. Kind of data set: Toxicity in ICR/HA Swiss mouse infected with Trypanosoma rhodesiense CT assessed as mortality at 20 mg/kg. Further details: dose 20 mg/kg. The conditions noted are these: in vivo. It is filed as organism-based. The method in brief:
as §1

Data set [4] has as its system Mus musculus. As to the kind of experiment: Toxicity in ICR/HA Swiss mouse infected with Trypanosoma rhodesiense CT assessed as mortality at 40 mg/kg. It is filed as organism-based. On the set-up: dose 40 mg/kg. The following applies: in vivo. The method in brief:
as §1

A further data set concerns Plasmodium berghei. As to the kind of experiment: Antimalarial activity against Plasmodium berghei infected in mouse up to 640 mg/kg, sc administered 72 hrs post infection. It is filed as functional, organism-based. Further details: dose 640 mg/kg. The essentials: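 Antimalarial screen in P. berghei-infected mice, doses in mg/kg. The read-out is the gain in mean survival time of treated animals over untreated controls. Toxicity is recorded at the dose levels tested.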

Data set [5] deals with Mus musculus. As to the kind of experiment: Toxicity in ICR/HA Swiss mouse infected with Trypanosoma rhodesiense CT assessed as mortality at 160 mg/kg. The conditions noted are these: in vivo. Further details: dose 160 mg/kg. It is filed as organism-based. The method in brief: as §1
Data set [6] concerns Trypanosoma brucei rhodesiense. Kind of data set: Antitrypanosomal activity against Trypanosoma rhodesiense CT infected in ICR/HA Swiss mouse assessed as increase in mean survival time at 5 mg/kg. It is filed as functional. The method in brief: as §1
Data set [7] has as its system Mus musculus. Kind of data set: Toxicity in ICR/HA Swiss mouse infected with Trypanosoma rhodesiense CT assessed as mortality at 320 mg/kg. It is filed as organism-based. Further details: dose 320 mg/kg. The following applies: in vivo. The essentials:
as §1

In data set [8] the test system is Trypanosoma brucei rhodesiense. As to the kind of experiment: Antitrypanosomal activity against Trypanosoma rhodesiense CT infected in ICR/HA Swiss mouse assessed as 30-day increase in survival time at 80 mg/kg relative to control. Further details: dose 80 mg/kg. It is filed as functional, organism-based. The method in brief: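 Mice infected with T. rhodesiense, dosed per mg of compound per kg body weight, five mice per dose level. A cure means survival extended 30 days beyond untreated controls, so at most five cures per dose. Non-curative effects are given as ΔMST, the gain in mean survival time in days versus controls. Toxic deaths are flagged separately.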

Data set [9] relates to Trypanosoma brucei rhodesiense. As to the kind of experiment: Antitrypanosomal activity against Trypanosoma rhodesiense CT infected in ICR/HA Swiss mouse assessed as increase in mean survival time at 40 mg/kg. It is filed as functional. The method in brief: as §1
The subject of data set [10] is Trypanosoma brucei rhodesiense. Kind of data set: Antitrypanosomal activity against Trypanosoma rhodesiense CT infected in ICR/HA Swiss mouse assessed as increase in mean survival time at 20 mg/kg. It is filed as functional. The method in brief: as §1

On to `CN1CCCN[C+]1c1ccc(-c2ccc(-c3ccc([C+]4NCCCN4C)cc3)o2)cc1.[Cl-].[Cl-]`, for which the Activity result with Mus musculus [1], with Mus musculus [3], in the data set with Mus musculus [4] and in the data set with Mus musculus [5] was “Toxic” each time. Further, the Survival in [2] amounted to 0.3 days; in [6], 0.7 days. For the same molecule, the result with Plasmodium berghei was inactive.
Regarding `CN1CCN[C+]1c1ccc(-c2ccc(-c3ccc([C+]4NCCN4C)cc3)o2)cc1.[Cl-].[Cl-]`, the Activity result in the data set with Mus musculus [1], with Mus musculus [7] and in the data set with Mus musculus [5] was “Toxic” in each case. For the same molecule, the result in data set [8] was Active. Moreover, the result in the data set with Plasmodium berghei was inactive. For the same molecule, the Survival in data set [9] came out at 5.5 days; in [10], 1.1 days.
